Measured values from ChEMBL document CHEMBL1136878, “6-amino-4-oxo-1,3-diphenyl-2-thioxo-1,2,3,4-tetrahydropyrimidine-5-carbonyl derivatives as a new class of potent inhibitors of Interleukin-8-induced neutrophil chemotaxis” (Bioorg Med Chem, 2009).
Active and inactive are the calls of the source. The rule behind the calls is not given here.

Legend:
Neutrophil [1] = experiment: Inhibition of chemotaxis in human neutrophils assessed as inhibition of fMLP-induced migration by Boyden chamber assay; type: functional, cell-based
How it was run: (§1)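 Donor blood neutrophils (dextran sedimentation, Ficoll-Hypaque, hypotonic lysis; >97% pure), preincubated with compound 15 min at room temperature. 4 × 10^5 cells in upper compartment of blind-well chamber, 3 µm cellulose ester filter. Lower compartment: IL-8 10^-9 M, fMLP 10^-8 M or C5a 10^-9 M. Incubation 37 °C, 45 min. Leading-front distance read at ×400, five fields/filter, duplicates. Net migration = stimulated minus spontaneous. IC50 by nonlinear regression, mean of ≥3 experiments.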

Neutrophil [2] = experiment: Inhibition of chemotaxis in human neutrophils assessed as inhibition of IL8-induced migration by Boyden chamber assay; type: functional, cell-based; how it was run: as §1
[3] = Cytotoxicity against human neutrophils assessed as cell viability by ethidium bromide-fluorescein diacetate test; type: cell-based, Neutrophil; parameters: concentration or dose not given beside the values; conditions: read-out: Activity
How it was run: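 Neutrophils (2 × 10^6/mL) from healthy donor blood, incubated 2 h at 37 °C in CO2 atmosphere with compounds. Cells then stained with fluorescein diacetate/ethidium bromide in HBSS, 10 min at room temperature. Scored under UV dark-field: green = intact membrane (viable), red nucleus = necrotic; percentage viable cells.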

Neutrophil [4] = experiment: Inhibition of chemotaxis in human neutrophils assessed as inhibition of C5a-induced migration by Boyden chamber assay; type: functional, cell-based; how it was run: as §1
[5] = biological target: T1, C-X-C chemokine receptor type 2 (Homo sapiens) (UniProt P25025); experiment: Binding affinity to CXCR2
T1 sequence (whole entry): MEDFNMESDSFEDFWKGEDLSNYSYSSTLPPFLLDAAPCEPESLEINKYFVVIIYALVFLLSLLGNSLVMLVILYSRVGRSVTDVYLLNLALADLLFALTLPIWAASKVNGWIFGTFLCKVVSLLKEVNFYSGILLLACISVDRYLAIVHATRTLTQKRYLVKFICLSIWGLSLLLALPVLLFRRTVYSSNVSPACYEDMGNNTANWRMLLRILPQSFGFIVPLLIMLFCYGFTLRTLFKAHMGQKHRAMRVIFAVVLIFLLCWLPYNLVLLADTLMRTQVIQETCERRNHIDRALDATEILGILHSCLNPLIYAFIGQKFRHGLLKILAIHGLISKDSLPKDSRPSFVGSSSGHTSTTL

[6] = biological target: T2, C-X-C chemokine receptor type 1 (Homo sapiens) (UniProt P25024); experiment: Binding affinity to CXCR1
T2 sequence (whole entry): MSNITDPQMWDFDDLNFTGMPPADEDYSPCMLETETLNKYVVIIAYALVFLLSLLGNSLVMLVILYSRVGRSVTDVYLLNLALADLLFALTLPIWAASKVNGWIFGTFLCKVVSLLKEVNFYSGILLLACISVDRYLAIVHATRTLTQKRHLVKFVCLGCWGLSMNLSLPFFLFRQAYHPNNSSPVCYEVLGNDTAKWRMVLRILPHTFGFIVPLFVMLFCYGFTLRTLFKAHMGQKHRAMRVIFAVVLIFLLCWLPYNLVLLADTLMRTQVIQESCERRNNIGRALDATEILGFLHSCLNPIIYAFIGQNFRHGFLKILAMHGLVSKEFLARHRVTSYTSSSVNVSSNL

Mus musculus [7] = experiment: Inhibition of chemotaxis in zymosan-induced peritonitis Swiss mouse model assessed as number of peritoneal granulocytes per cavity at 50 mg/kg, po pretreated 1 hr before zymosan-challenge measured 4 hrs post inducer challenge (Rvb=27.1+/-3.5 million); type: functional
Mus musculus [8] = experiment: Inhibition of chemotaxis in zymosan-induced peritonitis Swiss mouse model assessed as number of peritoneal cells per cavity at 50 mg/kg, po pretreated 1 hr before zymosan-challenge measured 4 hrs post inducer challenge (Rvb=31.5+/-1.2 million); type: functional
Mus musculus [9] = experiment: Inhibition of chemotaxis in zymosan-induced peritonitis Swiss mouse model assessed as peritoneal protein concentration at 50 mg/kg, po pretreated 1 hr before zymosan-challenge measured 4 hrs post inducer challenge (Rvb=1961+/-[…]); type: functional
Mus musculus [10] = experiment: Inhibition of chemotaxis in zymosan-induced peritonitis Swiss mouse model assessed as peritoneal protein concentration at 3 mg/kg, po pretreated 1 hr before zymosan-challenge measured 4 hrs post inducer challenge (Rvb=1961+/-160 µg/mL)
Mus musculus [11] = experiment: Inhibition of chemotaxis in zymosan-induced peritonitis Swiss mouse model assessed as number of peritoneal granulocytes per cavity at 3 mg/kg, po pretreated 1 hr before zymosan-challenge measured 4 hrs post inducer challenge (Rvb=27.1+/-3.5 million); type: functional
Mus musculus [12] = experiment: Inhibition of chemotaxis in zymosan-induced peritonitis Swiss mouse model assessed as number of peritoneal cells per cavity at 3 mg/kg, po pretreated 1 hr before zymosan-challenge measured 4 hrs post inducer challenge (Rvb=31.5+/-1.2 million); type: functional

SMILES | Activity (Neutrophil [1]) | IC50 (Neutrophil [2]) [nM] | viability [3] [%] | other results
COC(=O)c1c(NCCN(C)C)n(-c2ccccc2)c(=S)n(-c2ccccc2)c1=O | inactive | 3.32 | ≥ 94 | –
CC(C)OC(=O)c1c(NCCN(C)C)n(-c2ccccc2)c(=S)n(-c2ccccc2)c1=O | inactive | 0.18 | ≥ 94 | Activity (Neutrophil [4]): inactive
CCOC(=O)c1c(NCCN2CCCCC2)n(-c2ccccc2)c(=S)n(-c2ccccc2)c1=O | inactive | 85.4 | ≥ 94 | –
CCOC(=O)c1c(NCCC2CCCN2C)n(-c2ccccc2)c(=S)n(-c2ccccc2)c1=O (stereo unspecified) | inactive | 1.61 | ≥ 94 | Activity [5]: inactive; Activity [6]: inactive
COC(=O)c1c(NCCc2c[nH]c3ccccc23)n(-c2ccccc2)c(=S)n(-c2ccccc2)c1=O | inactive | 29.6 | ≥ 94 | –
CC(=O)c1c(NCCN(C)C)n(-c2ccccc2)c(=S)n(-c2ccccc2)c1=O | inactive | 6.86 | ≥ 94 | –
CCOC(=O)c1c(NCCCN(C)C)n(-c2ccccc2)c(=S)n(-c2ccccc2)c1=O | inactive | 3.89 | ≥ 94 | –
CCOC(=O)c1c(NCCNc2ccccc2)n(-c2ccccc2)c(=S)n(-c2ccccc2)c1=O | inactive | 0.61 | ≥ 94 | Activity [5]: inactive; Activity [6]: inactive
COC(=O)c1c(NCC(OC)OC)n(-c2ccccc2)c(=S)n(-c2ccccc2)c1=O | inactive | 31.2 | ≥ 94 | –
CCOC(=O)c1c(NCCN(C)C)n(-c2ccccc2)c(=S)n(-c2ccccc2)c1=O | inactive | 0.1 | ≥ 94 | Activity (Neutrophil [4]): inactive
CCOC(=O)c1c(NCCOC)n(-c2ccccc2)c(=S)n(-c2ccccc2)c1=O | inactive | 1.36 | ≥ 94 | Activity [5]: inactive; Activity [6]: inactive
CCN(CC)CCNc1c(C(=O)OC(C)C)c(=O)n(-c2ccccc2)c(=S)n1-c1ccccc1 | inactive | 0.21 | ≥ 94 | Activity (Neutrophil [4]): inactive
CCOC(=O)c1c(NCCN(CC)CC)n(-c2ccccc2)c(=S)n(-c2ccccc2)c1=O | inactive | 0.02 | ≥ 94 | Activity (Mus musculus [7]): 17.7 million; Activity (Mus musculus [8]): 23.8 million; Activity [5]: inactive; Activity (Neutrophil [4]): inactive; Activity (Mus musculus [9]): 1520 µg/mL; Activity [6]: inactive
CCOC(=O)c1c(NCCN2CCOCC2)n(-c2ccccc2)c(=S)n(-c2ccccc2)c1=O | inactive | 172 | ≥ 94 | –
CCOC(=O)c1c(NCCc2ccccn2)n(-c2ccccc2)c(=S)n(-c2ccccc2)c1=O | inactive | 0.49 | ≥ 94 | Activity [5]: inactive; Activity [6]: inactive
COC(=O)c1c(NCCc2ccc(S(N)(=O)=O)cc2)n(-c2ccccc2)c(=S)n(-c2ccccc2)c1=O | inactive | 10.8 | ≥ 94 | –
CC(=O)c1c(N2CCN(C)CC2)n(-c2ccccc2)c(=S)n(-c2ccccc2)c1=O | inactive | 14.8 | ≥ 94 | –
C[C@@H]1C[C@H]2[C@@H]3CCC4=CC(=O)C=C[C@]4(C)[C@@]3(F)[C@@H](O)C[C@]2(C)[C@@]1(O)C(=O)CO [DEXAMETHASONE] | – | – | – | Activity (Mus musculus [10]): 1400 µg/mL; Activity (Mus musculus [11]): 18.5 million; Activity (Mus musculus [12]): 22 million
